# Screening results: PubChem, several laboratories
# Shown are actives, neighbours in structure and some others; about 2.6% of the full set was active somewhere.
# NR2E3 ag-1: activates human NR2E3 receptor; Q9Y5X4; CHO-S Gal4-NCOR/VP16-NR2E3 two-hybrid, luciferase; inhibition of corepressor binding, % at 3.98 µM; actives 0.35% (n = 360,000); AID 602229;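 active means inhibition above the mean of all tested compounds plus 3 SD, cut at about 70% in these data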;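 further: 0% = DMSO with NR2E3 transfected cells and 100% = cells lacking NR2E3 construct; higher means lower luciferase signal from less NR2E3 corepressor binding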
# NR1D1 modulator: modulators of human Rev-erb alpha DNA binding. P20393. actives 0.79% (n = 370,000). activity, % at 10 µM. AID 1259318. Rev-erbα–FITC-DNA binding, fluorescence polarization, 90 min;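 active means activity above about 14%, limit read from the data; passing the limit was not always enough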;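 further: 0% = DMSO wells with 35 nM protein and 100% = DMSO wells with 750 nM protein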
# Target sequence (P20393 whole entry, looked up): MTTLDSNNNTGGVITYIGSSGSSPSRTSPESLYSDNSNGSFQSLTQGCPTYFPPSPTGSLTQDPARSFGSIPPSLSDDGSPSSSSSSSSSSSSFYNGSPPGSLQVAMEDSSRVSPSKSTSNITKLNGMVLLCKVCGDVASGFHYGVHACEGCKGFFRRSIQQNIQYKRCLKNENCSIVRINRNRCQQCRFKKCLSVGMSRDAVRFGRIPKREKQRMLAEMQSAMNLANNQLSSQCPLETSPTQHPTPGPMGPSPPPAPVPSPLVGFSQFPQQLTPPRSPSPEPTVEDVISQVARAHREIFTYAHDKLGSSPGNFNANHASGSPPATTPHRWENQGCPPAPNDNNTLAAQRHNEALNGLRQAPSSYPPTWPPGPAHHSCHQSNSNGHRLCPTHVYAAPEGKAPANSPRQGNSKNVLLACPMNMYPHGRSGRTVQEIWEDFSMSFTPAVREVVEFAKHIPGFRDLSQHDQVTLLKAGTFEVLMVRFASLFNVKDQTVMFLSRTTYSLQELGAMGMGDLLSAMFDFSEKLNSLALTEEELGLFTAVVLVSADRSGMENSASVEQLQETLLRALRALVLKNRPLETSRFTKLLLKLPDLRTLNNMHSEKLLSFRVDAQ
# NR2E3 ag-2: agonists of human nuclear receptor NR2E3. Q9Y5X4. GST-NR2E3/biotin-RetCOR TR-FRET, 1536-well. inhibition of corepressor binding, % at 4.78 µM. actives 0.12% (n = 320,000);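 active means percent inhibition above the cutoff of mean plus 3 SD of all tested compounds, set per screening campaign, cut at about 20% in these data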;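 further: 0% = DMSO wells and 100% = biotin wells as full block of FRET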
#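 Material – GST-tagged NR2E3 plus biotinylated RetCOR corepressor · Quantity – NR2E3 fusion 1.35 nM · Times – 5 h incubation at 4 °C · Medium – pH 7.5 Tris-based buffer · Technique – TR-FRET, Eu(K)-anti-GST donor, streptavidin-D2 acceptor, ex 340, em 617/671 nm · Benchmarks – high control biotin, low control 0.6% DMSO · Format – 1536-well plates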
# rCAG binder: r(CAG) repeat RNA binding; TO-PRO-1 dye displacement fluorescence; inhibition, % at 3 µM; actives 1.3% (n = 370,000); AID 651821;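 active means inhibition above the plate cutoff, the mean of all test compounds on that plate plus 3 SD, cut at about 35% in these data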;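 further: 0% = DMSO alone and 100% = 100 µM mitoxantrone as full dye displacement; higher means more dye released from RNA so lower well fluorescence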
# PG9 binder: small molecules binding HIV-1 gp120 antibody PG9 | actives 0.43% (n = 360,000) | inhibition, % at 6.7 µM | AID 624416 | TR-FRET gp120-PG9 antibody binding; in the data active means inhibition above about 8.5%
# NR1D1 mod conf: confirmation of modulators of human Rev-erb alpha DNA binding; shares compounds with NR1D1 modulator; Rev-erb alpha FITC-DNA binding, fluorescence polarization, 90 min; activation, % at 25 µM; actives 61% (n = 3,000); AID 1259319;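 active means activation at or above a set limit, or at least 3 SD above the negative control mean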;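 further: 0% = 35 nM protein with DMSO and 100% = 750 nM protein high control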
# RORg counter: RORgamma DNA-binding activity, dose-response counter-screen. shares compounds with NR1D1 modulator. actives 8% (n = 910). IC50, µM. purified RORgamma protein-FITC-DNA binding, fluorescence polarization. AID 1259320;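 active means Compounds whose fitted half-maximal concentration for disrupting protein-DNA binding is below 10 micromolar; the record names Rev-erb in its text, so the target is in doubt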
# Active calls of the source: *; i = inactive; · = no result shown.
SMILES,NR2E3 ag-1,NR1D1 modulator,NR2E3 ag-2,rCAG binder,PG9 binder,NR1D1 mod conf,others
O=C(c1cccnc1)N1CCC2CC1c1c(Cl)cccc12 (stereo not given),-15.7,-7.5,·,-1.3,-1.8,·,
Cc1cc(Br)cn2c(Cc3ccccc3C(F)(F)F)c(-c3ccco3)nc12,·,-4.4,·,31.9,-5.3,·,
O=C(NCc1ccncc1)[C@@H]1CCCN1C(=O)[C@@H]1CCCN1C(=O)c1ccccc1Cl,-22.5,-0.9,·,1.6,0.3,·,
Cc1sc2ncnc(NCCCO)c2c1C,-17.2,-3.2,5.6,-1.1,0.8,·,
COCCCN1C(=O)C(CC(=O)NC2CCCCC2)CC(C(=O)N2CCOCC2)=C1C (stereo not given),-27.1,-1.0,·,1.9,0.2,·,
O=C(CCCn1c(=S)[nH]c2cc3c(cc2c1=O)OCO3)NCCc1ccccc1Cl,-18.2,27.5*,7.8,1.3,4.8,22.1*,
Cn1c(=O)c(NCCO)c2c3c(cccc31)C(=O)c1ccccc1-2,-20.7,100.7*,-3.2,i,-1.5,118.3*,RORg counter=>40
Cc1ccc(S(=O)(=O)N2CCOCC2)cc1C(=O)NCc1ccccn1,1.0,4.3,3.4,-0.2,1.9,·,
O=C(Nc1ccc(-c2nc3cc(Cl)ccc3c(=O)o2)cc1)c1ccco1,10.1,27.3*,0.9,6.0,-0.3,0.3,
O=C(Nc1ccccc1)N1c2ccccc2SC1c1ccco1 (stereo not given),·,-5.4,·,3.4,0.2,·,
Cc1nc(Nc2nc(CSc3ccc(Cl)cc3)cc(=O)[nH]2)nc2ccccc12,-12.2,-3.2,-2.7,8.2,1.3,·,
Cc1cc(NC(=O)c2cncc(Br)c2)no1,3.1,0.6,-1.7,3.5,0.2,·,
CCOC(=O)c1ccccc1NC(=O)c1cncc(Br)c1,-9.9,93.8*,·,1.4,1.4,76.9*,RORg counter=>40
CC(C)(C)Cc1nnc(NS(=O)(=O)c2ccc([N+](=O)[O-])cc2)s1,-17.5,2.2,-1.7,32.7,-2.1,·,
O=C(Nc1ccc(Cl)c(Cl)c1)c1ccc(Cn2cc(Cl)cn2)cc1,-108.7,-1.1,·,11.5,2.1,·,
C=CCOc1ccc(C2C(C(=O)c3cccs3)=C(O)C(=O)N2c2nnc(C)s2)cc1 (stereo not given),-13.0,33.5*,3.4,6.8,2.4,53.9*,RORg counter=>40
CC(=O)Oc1[nH]c(=O)c2cccc3c2c1CCC3,2.2,0.3,·,2.5,-5.3,·,
O=C1CC(Nc2ccc(N3CCOCC3)cc2)C(=O)N1c1ccccc1 (stereo not given),-4.6,·,0.1,·,·,·,
CCC(C)(C)c1ccc(OCCCC[n+]2ccc(C)cc2)c(C(C)(C)CC)c1,·,33.6*,1.4,5.4,-0.5,36.1*,RORg counter=>40
Cc1oc2cc3oc(=O)c4c(c3cc2c1C)CCC4,-17.8,49.3*,-1.9,8.9,0.1,44.0*,RORg counter=>40
Cc1ccc(Nc2nccc(N(C)c3ccc4c(C)n(C)nc4c3)n2)cc1S(N)(=O)=O,·,1.9,·,·,·,·,
Cc1ccc2nc(-c3ccc(NC(=O)CNC4CC4)cc3)sc2c1,-131.5,-1.4,·,7.2,1.8,·,
COc1ccccc1CN(C)C(=O)c1cccc(S(=O)(=O)N2CCCC2)c1,-2.0,-1.6,-0.3,-5.8,-0.8,·,
Cc1ccc2nc(-c3ccc(NC(=O)CN4CCN(c5ccccn5)CC4)cc3)sc2c1,-112.1,20.7*,-1.8,7.0,0.3,13.1,
Cc1ccc(Cn2c(=O)n(Cc3ccc(C(=O)NCC4COC4)cc3)c(=O)c3ccccc32)cc1,·,-0.5,·,5.6,·,·,
SMILES,NR2E3 ag-1,NR1D1 modulator,NR2E3 ag-2,rCAG binder,PG9 binder,NR1D1 mod conf,others
Cc1oc2c(C)c3oc(=O)c4c(c3cc2c1C)CCC4,-41.1,46.0*,·,2.5,0.6,9.0,
COC(=O)c1cccc(C23CC4(C2)[C@H](CN(C)[C@@H]4c2ccccc2)C3c2ccccc2)c1 (stereo not given in full),-5.8,22.1*,5.1,-1.2,0.0,41.4*,
CCCCn1c(NS(=O)(=O)c2ccccc2)c(S(=O)(=O)c2ccc(C)cc2)c2nc3ccccc3nc21,3.3,-4.4,19.5,3.8,1.2,·,
CCOc1cccc(-c2nnc3sc(-c4cc(OC)c(OC)c(OC)c4)nn23)c1,4.9,24.9,4.1,-0.2,0.1,·,
CC1NC(=O)c2cc3ccccc3cc2-n2c1nc1cc(Cl)ccc1c2=O (stereo not given),-10.8,16.1*,·,7.6,-1.4,-0.5,
CCOC(=O)/C(=C/C=C1\Sc2cc(OCC)c(OCC)cc2N1CC)C(C)=O,-12.5,31.7*,-5.4,-82.1,-12.4,-4.7,
Cc1cccc(C)c1OCC(=O)Nc1cccc(S(=O)(=O)N2CCCCCC2)c1,5.8,-0.6,·,5.2,2.4,·,
COc1ccc(-c2csc(NC(=O)c3c(OC)cccc3OC)n2)cc1,-33.6,5.4,1.8,12.1,-1.2,·,
Cc1ccc(NC(=S)Nc2ccc(S(=O)(=O)N3CCOCC3)cc2)cc1S(=O)(=O)N1CCOCC1,16.1,16.6*,3.6,6.3,-0.7,-4.8,
CS(=O)(=O)c1ccc(C(=O)Nc2ccc(N3CCCCC3)cc2)c(Cl)c1,-3.1,8.4,-1.7,-4.0,-2.7,·,
N#Cc1cnc2cc(-c3ccccc3)nn2c1N,-29.8,26.9*,-0.2,0.5,-2.4,31.6*,RORg counter=>40
COc1cc(/C=C/C(=O)O)ccc1OS(=O)(=O)c1cc(C)ccc1C,10.0,-5.8,0.3,21.5,-1.1,·,
COc1ccc(-c2cc(-c3ccc(OC)cc3)c(C#N)c(SC)n2)cc1,-15.1,108.0*,1.6,0.8,2.6,52.4*,RORg counter=>40
CCOc1ccc(NC(=O)c2sc(NC(C)=O)c(C(=O)OC)c2C)cc1,-29.2,30.9*,-0.5,1.3,2.6,6.2,
OCCCNc1ncnc2[nH]ncc12,-14.0,-2.5,·,0.8,1.3,·,
CCCCn1c(=O)[nH]c(=O)c2c1nc(-c1ccc(OCCC)c(OCC)c1)n2C,-7.2,21.3*,0.3,-1.9,-0.1,-6.1,
CCOC1=C2CN(S(=O)(=O)c3ccccc3)[C@@H](c3ccccc3)C[C@H]2[C@H]2C(=O)N(c3ccccc3)C(=O)[C@H]2C1,·,-3.4,·,15.1,-0.4,·,
COc1ccc2c(c1)cc(C(=O)N[C@@H](Cc1ccccc1)C(=O)N[C@@H](C)C(=O)O)n2C,-33.1,28.4*,1.2,4.1,-1.4,-6.3,
CCc1cc(=O)oc2cc(C)cc(OCC(=O)NC(Cc3ccc(Cl)cc3)C(=O)O)c12 (stereo not given),2.9,-3.4,-1.9,34.0,-0.8,·,
CCOC(=O)c1sc(NC(=O)CN2C(=O)NC3(CCCCCCC3)C2=O)c(C(=O)OCC)c1C,-17.8,28.2*,1.1,15.3,-0.3,7.3,
COc1ccc(NC(=O)N(C)C[C@H]2Oc3c(NC(=O)C4CCCCC4)cccc3C(=O)N([C@H](C)CO)C[C@@H]2C)cc1,-1.7,4.8,·,7.5,-0.8,·,
